Test [1] is described as follows: Growth inhibition of human U87MG cells assessed as cell viability after 72 hrs by MTT assay. The note with it: U-87 MG. It counts as functional, cell-based, U-87MG ATCC. In a few lines: (§1)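 Cells were grown in DMEM or RPMI with 10% FBS and 1% penicillin/streptomycin at 37 °C, 5% CO2. They were seeded at 2000–3000 cells, rested 24 h, then exposed to a range of concentrations for 72 h. MTT (5 mg/mL stock) was added for 2–4 h at 37 °C and formazan dissolved in DMSO. A570 was read and IC50 calculated; triplicate wells, three separate experiments.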

Test [2] is described as follows: Growth inhibition of human HCT116 cells assessed as cell viability after 72 hrs by MTT assay. It counts as functional, cell-based. As to conditions: HCT-116, 72 h. Put shortly:
as §1
A general note: Tetrazolium assays rely on reduction of a dye to a coloured formazan, in cell work by metabolically active cells.

A short description of test [3]: Growth inhibition of human PC3 cells assessed as cell viability after 72 hrs by MTT assay. It counts as functional, cell-based. The note with it: PC-3, 72 h. Put shortly: as §1

Broadly, the IC50 is the concentration that gives 50% inhibition.

Where only a bound is given, the exact number is not on record here.

Turning to `Cc1ccccc1-n1c(=O)[nH]c2c(=O)oc3ccc(-c4cccnc4)cc3c21`, the half-inhibitory concentration (IC50) in test [1], in test [2] and in test [3] was more than 40 µM in each case.

Regarding `CC(C)(C#N)c1ccc(-n2c(=O)[nH]c3c(=O)oc4ccc(-c5ccncc5)cc4c32)cc1`, the IC50 in test [1] came to 28.6 µM; in test [3], 29 µM.

In the case of `Cc1ccccc1-n1c(=O)[nH]c2c(=O)oc3ccc(-c4cnc5ccccc5c4)cc3c21`, the 50% inhibitory concentration (IC50) in test [1], in test [2] and in test [3] was more than 40 µM throughout.

Turning to `O=c1oc2ccc(-c3cnc4ccccc4c3)cc2c2c1[nH]c(=O)n2-c1ccccc1`, the IC50 in test [1] came out at 35.6 µM; in test [2], 31.5 µM; in test [3] it was 34 µM.

Turning to `N#CCc1ccc(-n2c(=O)[nH]c3c(=O)oc4ccc(-c5cccc(N)c5)cc4c32)cc1`, the IC50 in test [1] was more than 40 µM; in test [3], 36.5 µM.

Regarding `Cc1ccccc1-n1c(=O)[nH]c2c(=O)oc3ccc(-c4ccncc4)cc3c21`, the concentration for half-maximal inhibition (IC50) in test [1], in test [2] and in test [3] was more than 40 µM in each case.

For the compound `COc1ccc(-n2c(=O)[nH]c3c(=O)oc4ccc(-c5cnc6ccccc6c5)cc4c32)cc1`, the IC50 in test [1], in test [2] and in test [3] was more than 40 µM throughout.

For `CC(C)(C#N)c1ccc(-n2c(=O)[nH]c3c(=O)oc4ccc(-c5cccnc5)cc4c32)cc1`, the half-inhibitory concentration (IC50) in test [1] turned out to be 25.6 µM; in test [3] it was 38.2 µM.

For `O=c1oc2ccc(-c3cccc(NS(=O)(=O)c4ccc(F)cc4)c3)cc2c2c1[nH]c(=O)n2-c1ccccc1`, the IC50 in test [1], in test [2] and in test [3] was more than 40 µM each time.

For the compound `N#CCc1ccc(-n2c(=O)[nH]c3c(=O)oc4ccc(-c5cnc6ccccc6c5)cc4c32)cc1`, the IC50 worked out at 34.9 µM in test [1], 28.4 µM in test [2] and 30.2 µM in test [3].

As to `O=c1oc2ccc(-c3ccncc3)cc2c2c1[nH]c(=O)n2-c1ccccc1`, the IC50 in test [1] was 38.7 µM.

`N#CCc1ccc(-n2c(=O)[nH]c3c(=O)oc4ccc(-c5ccc(O)cc5)cc4c32)cc1`: the concentration for half-maximal inhibition (IC50) in test [1] came out at 29.6 µM; in test [2], 30.1 µM; in test [3] it was 30.6 µM.

As for `COc1ccc(-n2c(=O)[nH]c3c(=O)oc4ccc(-c5cccnc5)cc4c32)cc1`, the IC50 in test [1], in test [2] and in test [3] was more than 40 µM in each case.

In the case of `Cc1ccccc1-c1ccc2oc(=O)c3[nH]c(=O)n(-c4ccc(CC#N)cc4)c3c2c1`, the half-maximal inhibitory concentration (IC50) in test [1], in test [2] and in test [3] was more than 40 µM each time.

On to `Cc1ccccc1-c1ccc2oc(=O)c3[nH]c(=O)n(-c4ccccc4)c3c2c1`, for which the IC50 in test [1] was more than 40 µM.

Consider `CC(C)(C#N)c1ccc(-n2c(=O)[nH]c3c(=O)oc4ccc(-c5cnc6ccccc6c5)cc4c32)cc1`, for which the half-maximal inhibitory concentration (IC50) is 33.4 µM in test [1], 20.4 µM in test [2] and 19.8 µM in test [3].

For the compound `O=c1oc2ccc(-c3ccccc3)cc2c2c1[nH]c(=O)n2-c1ccccc1`, the IC50 in test [1] and in test [3] was more than 40 µM throughout.

With `O=c1oc2ccc(-c3ccc(O)cc3)cc2c2c1[nH]c(=O)n2-c1ccccc1`, in test [1], the IC50 was more than 40 µM.

`CS(=O)(=O)c1ccc(-c2ccc3oc(=O)c4[nH]c(=O)n(-c5ccc(CC#N)cc5)c4c3c2)cc1`: the IC50 in test [1] came out at 39.7 µM; in test [3], 29.6 µM.

For the compound `COc1ccc(-n2c(=O)[nH]c3c(=O)oc4ccc(-c5ccncc5)cc4c32)cc1`, the half-inhibitory concentration (IC50) in test [1], in test [2] and in test [3] was more than 40 µM in each case.

Consider `N#CCc1ccc(-n2c(=O)[nH]c3c(=O)oc4ccc(-c5cccnc5)cc4c32)cc1`, for which the IC50 in test [1] is more than 40 µM; in test [2] it was 29.4 µM; in test [3], more than 40 µM.

`N#CCc1ccc(-n2c(=O)[nH]c3c(=O)oc4ccc(-c5cccc(NS(=O)(=O)c6ccc(F)cc6)c5)cc4c32)cc1`: the concentration for half-maximal inhibition (IC50) in test [1], in test [2] and in test [3] was more than 40 µM each time.

As to `O=c1oc2ccc(-c3cccnc3)cc2c2c1[nH]c(=O)n2-c1ccccc1`, the half-maximal inhibitory concentration (IC50) in test [1] and in test [3] was more than 40 µM throughout.

Consider `N#CCc1ccc(-n2c(=O)[nH]c3c(=O)oc4ccc(-c5ccncc5)cc4c32)cc1`, for which the results for the 50% inhibitory concentration (IC50) in test [1], in test [2] and in test [3] were 36.4 µM, 37.2 µM and 37.1 µM, respectively.

`Nc1cccc(-c2ccc3oc(=O)c4[nH]c(=O)n(-c5ccccc5)c4c3c2)c1`: the IC50 in test [1] and in test [3] was more than 40 µM throughout.

In the case of `N#CCc1ccc(-n2c(=O)[nH]c3c(=O)oc4ccc(-c5ccccc5)cc4c32)cc1`, the figures for the half-maximal inhibitory concentration (IC50) in test [1], in test [2] and in test [3] were 31.4 µM, more than 40 µM and 35.3 µM, respectively.
